Results taken from ChEMBL document CHEMBL1127635, “Thiopyrano[2,3,4-cd]indoles as 5-lipoxygenase inhibitors: synthesis, biological profile, and resolution of 2-[2-[1-(4-chlorobenzyl)-4-methyl-6-[(5-phenylpyridin-2-yl)methoxy]-4,5 -dihydro-1H-thiopyrano[2,3,4-cd]indol-2-yl]ethoxy]butanoic acid” (J Med Chem, 1994).
One block for each compound: values may come before it.

What was measured:
[1] = biological target: T1, Polyunsaturated fatty acid 5-lipoxygenase (Homo sapiens, UniProt P09917); experiment: In vitro inhibition of human 5-Lipoxygenase.
T1 sequence (P09917 whole entry): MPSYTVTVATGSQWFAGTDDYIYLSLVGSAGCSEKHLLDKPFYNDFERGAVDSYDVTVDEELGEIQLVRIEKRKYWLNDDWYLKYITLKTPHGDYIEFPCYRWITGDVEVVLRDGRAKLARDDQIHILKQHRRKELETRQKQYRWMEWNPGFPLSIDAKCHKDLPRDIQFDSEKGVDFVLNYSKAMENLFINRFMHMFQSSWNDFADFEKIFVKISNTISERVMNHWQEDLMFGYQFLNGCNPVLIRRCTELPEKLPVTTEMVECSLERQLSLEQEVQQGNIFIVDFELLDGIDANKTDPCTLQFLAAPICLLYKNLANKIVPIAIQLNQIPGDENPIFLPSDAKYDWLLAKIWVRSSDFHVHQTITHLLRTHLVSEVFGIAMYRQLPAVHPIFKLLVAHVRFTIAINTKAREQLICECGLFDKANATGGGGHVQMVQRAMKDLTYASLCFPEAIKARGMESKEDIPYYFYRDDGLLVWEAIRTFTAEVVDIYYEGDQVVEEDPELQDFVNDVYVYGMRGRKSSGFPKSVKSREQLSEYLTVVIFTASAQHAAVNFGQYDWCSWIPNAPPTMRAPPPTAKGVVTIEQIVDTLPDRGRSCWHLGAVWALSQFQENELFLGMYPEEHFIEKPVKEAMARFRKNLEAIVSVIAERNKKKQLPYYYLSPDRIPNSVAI
Procedure, shortened: (§1)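 Spectrophotometric assay following 5-H(P)ETE production by the 100000g supernatant (S100) fraction of insect cells overexpressing human 5-LO.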

[2] = Cmax value in rat plasma when administered 20 mg/kg perorally; assay type: ADME, organism-based; design: dose 20 mg/kg, route oral; settings: po
Procedure, shortened: (§2)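 Rat plasma profiles after dosing the sodium salts either orally at 20 mg/kg in 1% methocel or iv at 5 mg/kg in PEG 200. Bioavailability is calculated as AUCpo/4 × AUCiv.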

[3] = Bioavailability in rat (dose 5 mg/kg i.v.); assay type: ADME, organism-based; settings: in vivo, iv; procedure, shortened: as §2
[4] = Tmax value in rat plasma when administered 20 mg/kg perorally; assay type: ADME, organism-based; design: dose 20 mg/kg, route oral; settings: po; procedure, shortened: as §2
Homo sapiens [5] = species on record: Homo sapiens; experiment: Effect on production of LTB4 in human polymorphonuclear leukocytes; assay type: functional
Procedure, shortened: (§3)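 LTB4 biosynthesis measured in human polymorphonuclear leukocytes activated with Ca2+ ionophore.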

Rattus norvegicus [6] = experiment: Tested for percentage inhibition of dyspnea (0.5 mg/kg po using methocel) by in vivo in hyperactive rat after 2 hours pretreatment; assay type: functional
Procedure, shortened: (§4)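 Inbred hyperreactive rats pretreated with methysergide 3 mg/kg iv. Drug given at 0.5 mg/kg po in methocel before ovalbumin challenge. Read-out is % inhibition of dyspnea duration versus litter-mate-matched vehicle controls, n = 6.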

Rattus norvegicus [7] = experiment: Tested for percentage inhibition of dyspnea (0.5 mg/kg po using methocel) by in vivo in hyperactive rat after 4 hours pretreatment; assay type: functional; procedure, shortened: as §4
Homo sapiens [8] = species on record: Homo sapiens; experiment: (§5) Effect on production of LTB4 in human polymorphonuclear (HPMN) leukocytes; assay type: functional; procedure, shortened: as §3
[9] = biological target: T1, Polyunsaturated fatty acid 5-lipoxygenase; experiment: Tested against 5-lipoxygenase; procedure, shortened: as §1
Rattus norvegicus [10] = species on record: Rattus norvegicus; experiment: Tested for effective inhibition of LTB4 with an 8 hr pretreatment; assay type: functional
Homo sapiens [11] = species on record: Homo sapiens; experiment: Effect on production of LTB4 in human whole blood; assay type: functional
Procedure, shortened: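 Human whole blood activated with ionophore A23187; inhibition of LTB4 biosynthesis assessed.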

Rattus norvegicus [12] = experiment: In vivo inhibition of LBT4 in a rat pleurisy model with a 6 h pretreatment time; assay type: functional
Procedure, shortened: (§6)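 Male Sprague-Dawley rats given 0.4 mL of 0.5% carrageenan in saline intrapleurally 16 h before drug. Drug doses ranged from 3 to 0.3 mg/kg. Intrapleural calcium ionophore challenge 6 h after dosing. LTB4 in pleural exudate measured 1 h later; ED50 derived, n = 6/group.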

[13] = Inhibition of Ascaris antigen induced bronchoconstriction in the conscious squirrel monkey at 0.1 mg/kg dose (Change in airway resistance); assay type: functional
Procedure, shortened: (§7)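 Allergic conscious squirrel monkeys pretreated with drug for 4 h, then challenged with aerosolized Ascaris antigen (1:25 dilution). Airway resistance (RL) increase and dynamic compliance (Cdyn) decrease recorded; % inhibition versus control, mean ± SEM.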

[14] = Inhibition of Ascaris antigen induced bronchoconstriction in the conscious squirrel monkey at 0.3 mg/kg dose (Change in airway resistance); assay type: functional; procedure, shortened: as §7
[15] = Tested for inhibition of Ascaris antigen induced bronchoconstriction in the conscious squirrel monkey at 0.1 mg/kg dose (changes in dynamic compliance); assay type: functional; procedure, shortened: as §7
[16] = Tested for inhibition of Ascaris antigen induced bronchoconstriction in the conscious squirrel monkey at 0.3 mg/kg dose (changes in dynamic compliance); assay type: functional; procedure, shortened: as §7
Homo sapiens [17] = species on record: Homo sapiens; experiment: as §5
Rattus norvegicus [18] = experiment: In vivo inhibition of LTB4 biosynthesis in a rat pleurisy model with an 6 hr pretreatment time; assay type: functional; procedure, shortened: as §6
[19] = Tested for inhibition of Ascaris antigen induced bronchoconstriction in the conscious squirrel monkey at 0.3 mg/kg dose (changes in the airway resistance(); assay type: functional; procedure, shortened: as §7

- IC50 [1]: 20 nM
- Cmax [2]: 3.8 µM
- bioavailability [3]: 35%
- Tmax [4]: 2 h
- IC50 (Homo sapiens [5]; Homo sapiens): 5 nM
Compound: CC1Cc2c(OCc3ccc(-c4ccccc4)cn3)ccc3c2c(c(CCOC(C)C(=O)O)n3Cc2ccc(Cl)cc2)S1 (stereo not given)
- Inhibition (Rattus norvegicus [6]): 53%
- Inhibition (Rattus norvegicus [7]): 2%

- IC50 [1]: 105 nM
- IC50 (Homo sapiens [5]; Homo sapiens): 11 nM
Compound: CC1Cc2c(OCc3ccc(-c4ccccc4)cn3)ccc3c2c(c(CCOCCC(=O)O)n3Cc2ccc(Cl)cc2)S1 (stereo not given)

- IC50 (Homo sapiens [5]; Homo sapiens): 31 nM
Compound: CC1Cc2c(OCc3ccc(-c4ccccc4)cn3)ccc3c2c(c(CCOCC(=O)O)n3Cc2ccc(Cl)cc2)S1 (stereo not given)

- IC50 [1]: 120 nM
- IC50 (Homo sapiens [5]; Homo sapiens): 12 nM
Compound: CC[C@H](CSCc1c2c3c(c(OCc4ccc(-c5ccccc5)cn4)ccc3n1Cc1ccc(Cl)cc1)CC(C)S2)C(=O)O (stereo not given in full)

- IC50 [1]: 20 nM
- Cmax [2]: 4 µM
- bioavailability [3]: 72%
- Tmax [4]: 4 h
- IC50 (Homo sapiens [5]; Homo sapiens): 6.5 nM
Compound: CCC(OCCc1c2c3c(c(OCc4ccc(-c5ccccc5)cn4)ccc3n1Cc1ccc(Cl)cc1)CC(C)S2)C(=O)NS(C)(=O)=O (stereo not given)

- IC50 (Homo sapiens [5]; Homo sapiens): 17 nM
Compound: CC1Cc2c(OCc3ccc(-c4ccccc4)cn3)ccc3c2c(c(COCC(=O)O)n3Cc2ccc(Cl)cc2)S1 (stereo not given)

- IC50 (Homo sapiens [8]): 10 nM
- IC50 [9]: 60 nM
Compound: CC1Cc2c(OCc3ccc(-c4ccccc4)cn3)ccc3c2c(c(CCOC(C)c2nnn[nH]2)n3Cc2ccc(Cl)cc2)S1 (stereo not given)

- IC50 [1]: 70 nM
- IC50 (Homo sapiens [5]; Homo sapiens): 50 nM
Compound: CC(CC(=O)O)SCc1c2c3c(c(OCc4ccc(-c5ccccc5)cn4)ccc3n1Cc1ccc(Cl)cc1)CC(C)S2 (stereo not given)

- IC50 (Homo sapiens [5]; Homo sapiens): 17 nM
Compound: CC1Cc2c(OCc3ccc(-c4ccccc4)cn3)ccc3c2c(c(CCSC(C)C(=O)O)n3Cc2ccc(Cl)cc2)S1 (stereo not given)

- IC50 (Homo sapiens [5]; Homo sapiens): 6 nM
Compound: CCC(CSCc1c2c3c(c(OCc4ccc(-c5ccccc5)cn4)ccc3n1Cc1ccc(Cl)cc1)CC(C)S2)C(=O)O (stereo not given)

- IC50 [1]: 4000 nM
- IC50 (Homo sapiens [5]; Homo sapiens): 1100 nM
Compound: CC1Cc2c(OCc3ccc(-c4ccccc4)cn3)ccc3c2c(c(CCNC(C)C(=O)O)n3Cc2ccc(Cl)cc2)S1 (stereo not given)

- IC50 [1]: 300 nM
- IC50 (Homo sapiens [5]; Homo sapiens): 200 nM
Compound: CC1Cc2c(OCc3ccc(-c4ccccc4)cn3)ccc3c2c(c(CC(=O)N(C)C(C)C(=O)O)n3Cc2ccc(Cl)cc2)S1 (stereo not given)

- IC50 [1]: 900 nM
- IC50 (Homo sapiens [5]; Homo sapiens): 113 nM
Compound: CC(=O)N(CCc1c2c3c(c(OCc4ccc(-c5ccccc5)cn4)ccc3n1Cc1ccc(Cl)cc1)CC(C)S2)C(C)C(=O)O (stereo not given)

- IC50 (Homo sapiens [8]): 8 nM
Compound: CC1Cc2c(OCc3ccc(-c4ccccc4)cn3)ccc3c2c(c(CC(C)(C)Cc2nnn[nH]2)n3Cc2ccc(Cl)cc2)S1 (stereo not given)
- ED50 (Rattus norvegicus [10]): 1.9 mg/kg

- IC50 (Homo sapiens [5]; Homo sapiens): 20 nM
Compound: CC1Cc2c(OCc3ccc(-c4ccccc4)cn3)ccc3c2c(c(CSCC(C)C(=O)O)n3Cc2ccc(Cl)cc2)S1 (stereo not given)

- IC50 [1]: 22 nM
- IC50 (Homo sapiens [5]; Homo sapiens): 4.5 nM
Compound: CC1Cc2c(OCc3ccc(-c4ccccc4)cn3)ccc3c2c(c(CCOC(C)C(=O)NS(C)(=O)=O)n3Cc2ccc(Cl)cc2)S1 (stereo not given)

- IC50 [1]: 50 nM
- IC50 (Homo sapiens [5]; Homo sapiens): 7 nM
Compound: CC1Cc2c(OCc3ccc(-c4ccccc4)cn3)ccc3c2c(c(CCOC(C)(C)C(=O)O)n3Cc2ccc(Cl)cc2)S1 (stereo not given)

- IC50 [1]: 250 nM
- IC50 (Homo sapiens [5]; Homo sapiens): 65 nM
Compound: CC1Cc2c(OCc3ccc(-c4ccccc4)cn3)ccc3c2c(c(COCCC(=O)O)n3Cc2ccc(Cl)cc2)S1 (stereo not given)

- IC50 [1]: 40 nM
- IC50 (Homo sapiens [5]; Homo sapiens): 7 nM
Compound: CC[C@@H](CSCc1c2c3c(c(OCc4ccc(-c5ccccc5)cn4)ccc3n1Cc1ccc(Cl)cc1)CC(C)S2)C(=O)O (stereo not given in full)

- IC50 (Homo sapiens [5]; Homo sapiens): 15 nM
Compound: CC1Cc2c(OCc3ccc(-c4ccccc4)cn3)ccc3c2c(c(CSCC(=O)O)n3Cc2ccc(Cl)cc2)S1 (stereo not given)

- IC50 [1]: 55 nM
- IC50 (Homo sapiens [5]; Homo sapiens): 10 nM
Compound: CC1Cc2c(OCc3ccc(-c4ccccc4)cn3)ccc3c2c(c(CSCCC(=O)O)n3Cc2ccc(Cl)cc2)S1 (stereo not given)

- IC50 [1]: 22 nM
- Cmax [2]: 5.5 µM
- bioavailability [3]: 88%
- Tmax [4]: 6 h
- IC50 (Homo sapiens [11]): 3800 nM
- IC50 (Homo sapiens [5]): 7 nM
Compound: CCC(OCCc1c2c3c(c(OCc4ccc(-c5ccccc5)cn4)ccc3n1Cc1ccc(Cl)cc1)CC(C)S2)C(=O)O (stereo in doubt; 14d)
- ED50 (Rattus norvegicus [12]): 0.65 mg/kg
- Inhibition (Rattus norvegicus [6]): 55%
- Inhibition (Rattus norvegicus [7]): 51%
- inhibition in vivo at 0.1 mg/kg [13]: 89%
- inhibition in vivo at 0.3 mg/kg [14]: 100%
- inhibition in vivo at 0.1 mg/kg [15]: 68%
- inhibition in vivo at 0.3 mg/kg [16]: 100%

- IC50 [1]: 13 nM
- IC50 (Homo sapiens [11]): 1800 nM
- IC50 (Homo sapiens [5]): 3.5 nM
Compound: CCC(OCCc1c2c3c(c(OCc4ccc(-c5ccccc5)cn4)ccc3n1Cc1ccc(Cl)cc1)CC(C)S2)C(=O)O (stereo in doubt; 14e)

- IC50 [1]: 150 nM
- IC50 (Homo sapiens [11]): 16000 nM
- IC50 (Homo sapiens [5]): 10 nM
Compound: CCC(OCCc1c2c3c(c(OCc4ccc(-c5ccccc5)cn4)ccc3n1Cc1ccc(Cl)cc1)CC(C)S2)C(=O)O (stereo in doubt; 14f)

- IC50 [1]: 8 nM
- IC50 (Homo sapiens [11]): 1000 nM
- IC50 (Homo sapiens [5]): 4 nM
Compound: CCC(OCCc1c2c3c(c(OCc4ccc(-c5ccccc5)cn4)ccc3n1Cc1ccc(Cl)cc1)CC(C)S2)C(=O)O (stereo in doubt; 14g)

- IC50 [1]: 80 nM
- IC50 (Homo sapiens [11]): 4800 nM
- IC50 (Homo sapiens [5]): 17 nM
Compound: CCC(OCCc1c2c3c(c(OCc4ccc(-c5ccccc5)cn4)ccc3n1Cc1ccc(Cl)cc1)CC(C)S2)C(=O)O (stereo in doubt; 14h)

- IC50 (Homo sapiens [17]): 3 nM
Compound: CC(C)(C)Sc1c(CC(C)(C)C(=O)O)n(Cc2ccc(Cl)cc2)c2ccc(OCc3ccc4ccccc4n3)cc12 [QUIFLAPON]
- ED50 (Rattus norvegicus [18]): 0.16 mg/kg
- inhibition in vivo at 0.3 mg/kg [16]: 46%
- inhibition in vivo at 0.3 mg/kg [19]: 44%

- IC50 (Homo sapiens [11]; Homo sapiens, Blood): 2000 nM
- IC50 (Homo sapiens [8]): 1060 nM
Compound: CC(c1cc2ccccc2s1)N(O)C(N)=O (stereo not given) [ZILEUTON]
